The list is not random: actives were taken first. Their share in the collection is about 6.5%.
Ecoli WT expand: growth inhibitors of wild-type E. coli, primary screen, strain BW25113, expanded library, OD600; OD600 absorbance; actives 0.15% (n = 98,000); growth inhibition, % at 100 µM;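 active = growth inhibition above about 50% at one test dose, limit read from the data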;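 also: growth measured after 20 h incubation at 37 °C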
PTK2B oligo ant: antagonists of Pyk2 self-association, primary screen, Q293 cells, FERM NanoBiT luminescence, HTS; z-score (the deposit names both 25 µM and 10 µM); active compounds read low; actives 0.83% (n = 99,000); Protein-tyrosine kinase 2-beta (Homo sapiens), Q14289;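 active = Z-score of -3 or lower, scaled per plate to the spread of control and sample wells; inactive = z-score above -3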;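 also: negative z-score means lost luminescence so less FERM oligomerization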
Target sequence (Q14289 whole entry, looked up): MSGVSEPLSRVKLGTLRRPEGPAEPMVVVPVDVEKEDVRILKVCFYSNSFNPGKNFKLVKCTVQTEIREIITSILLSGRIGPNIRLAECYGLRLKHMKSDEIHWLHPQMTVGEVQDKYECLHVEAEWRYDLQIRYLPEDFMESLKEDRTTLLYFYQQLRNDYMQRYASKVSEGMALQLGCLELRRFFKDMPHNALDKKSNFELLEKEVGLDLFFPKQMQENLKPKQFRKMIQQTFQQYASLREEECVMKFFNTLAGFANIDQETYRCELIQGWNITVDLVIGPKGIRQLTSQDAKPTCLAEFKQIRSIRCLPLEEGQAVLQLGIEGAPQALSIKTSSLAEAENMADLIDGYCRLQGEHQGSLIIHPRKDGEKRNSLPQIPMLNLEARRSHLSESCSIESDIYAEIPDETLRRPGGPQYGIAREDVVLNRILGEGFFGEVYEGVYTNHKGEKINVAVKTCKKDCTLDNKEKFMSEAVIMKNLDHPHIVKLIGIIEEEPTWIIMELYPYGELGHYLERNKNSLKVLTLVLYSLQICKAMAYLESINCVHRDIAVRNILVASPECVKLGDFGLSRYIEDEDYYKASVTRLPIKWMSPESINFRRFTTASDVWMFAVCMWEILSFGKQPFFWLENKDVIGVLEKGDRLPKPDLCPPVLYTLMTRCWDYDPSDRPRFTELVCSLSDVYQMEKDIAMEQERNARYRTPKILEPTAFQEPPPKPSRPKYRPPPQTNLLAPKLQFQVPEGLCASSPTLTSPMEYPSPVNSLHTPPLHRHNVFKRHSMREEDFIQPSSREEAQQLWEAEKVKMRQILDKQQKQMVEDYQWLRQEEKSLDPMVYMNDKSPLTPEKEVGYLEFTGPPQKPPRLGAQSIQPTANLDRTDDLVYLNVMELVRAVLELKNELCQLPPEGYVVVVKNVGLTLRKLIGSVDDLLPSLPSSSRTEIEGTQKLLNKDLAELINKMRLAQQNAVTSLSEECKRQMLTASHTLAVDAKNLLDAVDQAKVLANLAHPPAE
PostGolgi ctrl: growth inhibition of yeast control strain, primary screen, counter-screen for post-Golgi transport modulator project. efflux-deficient yeast background strain, growth absorbance A615, 16 h. inhibition, % at 10 µM. actives 5% (n = 98,000)
Ecoli tolC: growth inhibitors of E. coli tolC mutant, primary screen, strain BW25113 ΔtolC::kan, 384-well | growth inhibition, % at 10 µM (by protocol) | OD615 | actives 2.2% (n = 65,000) | AID 573, 2007;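 active = growth inhibition at or above a cutoff equal to the mean over every tested compound plus 3 SD, cut at about 60% in these data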;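 also: growth measured after 20 h incubation at 37 °C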
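Test system – E. coli BW25113 ΔtolC::kan, tolC deletion mutant strain · Detection – OD at 615 nm · Buffer or medium – LB with kanamycin 50 µg/mL · Times – 20 h compound exposure of bacteria at 37 °C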
PostGolgi yeast: phenotypic screen on post-Golgi transport, primary screen; post-Golgi transport phenotypic cell assay; actives 0.9% (n = 98,000); inhibition, % at 10 µM;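 also: yeast cells grown in 1536-well plates; yeast grown about 18 h at 30C before absorbance read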
Calb biofilm kill: clotrimazole potentiators killing Candida biofilms, primary screen, with clotrimazole, Alamar Blue; actives 0.14% (n = 85,000); C. albicans biofilm + clotrimazole; inhibition, % at 6 µM;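 active = inhibition above 20%; inactive = inhibition below 20%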;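 also: preformed 24 hr biofilms exposed to compound for 48 hr; 0% = biofilm without compound and 100% = blank killed by clotrimazole plus chlorhexidine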
* = called active by the depositor; / = not tested or not shown. Rule as the data show it, unless noted: active = inhibition above about 30%; inactive = the rest.

SMILES	Ecoli WT expand	PTK2B oligo ant	PostGolgi ctrl	Ecoli tolC	PostGolgi yeast	Calb biofilm kill
Cc1nnc2ccc(Oc3ccc(-c4ccccc4)cc3)nn12	7.0	-0.96	9.3	11.0	0.3	1.9
Cn1c(N2CCOCC2)c(/C=N/OC(=O)c2ccc(F)cc2)c2ccccc21	16.0	1.16	33.5*	/	42.2*	/
N#Cc1ccc(-n2c(-c3ccccc3)nnc2-c2ccccc2)cc1C#N	-11.0	-1.96	40.7*	/	3.7	4.2
COCC(=O)/C=C1\Sc2ccccc2N1C	6.0	1.57	36.1*	-9.0	-0.9	5.7
COC(=O)c1sccc1OC(C)C(C)=O (stereo not drawn)	-5.0	0.39	5.3	/	2.1	/
O=C(c1ccco1)N1CCN(c2ncnc3c2[nH]c2ccc(Br)cc23)CC1	-7.0	1.27	18.8	65.5*	11.1	4.9
O=C(NC1CC1)C1CCN(Cc2cnn(-c3ccccc3)c2-n2cccc2)CC1	5.0	0.25	-0.6	/	24.5	-3.0
CCOc1ccc(Cl)cc1S(=O)(=O)n1cnc2cc(C)c(C)cc21	-2.0	0.16	39.7*	/	-9.6	4.0
CCOC(=O)c1c(-c2ccc(OC)cc2)csc1NC(=O)CNCc1ccco1	-23.0	-2.33	84.6*	/	1.4	/
COC(=O)c1ccc(NC(=O)Nc2ccc(F)cc2)cc1	43.0	0.92	7.0	44.3	0.0	-4.0
Cc1cc(N2CCC(C(=O)Nc3ccc(F)cc3)CC2)nc(-c2ccccc2)n1	5.0	-0.04	3.8	89.4*	-4.2	4.4
Cc1cc(NC(=O)c2oc3ccccc3c2C)ccc1-n1cnnn1	-6.0	-0.48	34.3*	12.0	-7.5	11.2
c1cc2ccc3ccc(-n4cnnn4)c4ccc(c1)c2c34	0.0	0.63	30.5*	/	-7.4	/
O=C(Nc1ccn(Cc2ccc(Cl)cc2)n1)c1ccc2c(c1)OCO2	7.0	0.28	8.8	62.7*	0.5	-0.1
O=C(NC1CCCCC1)c1ccccc1NC(=O)C1CC(=O)N(c2ccc(Cl)cc2)C1 (stereo not drawn)	/	-0.22	/	/	/	2.2
O=[N+]([O-])c1ccc(Oc2cccc(Br)c2)c2ccncc12	-6.0	-1.26	79.3*	/	7.6	2.1
Cc1nc2sc(C(c3cccs3)N3CCN(c4cccc(Cl)c4)CC3)c(O)n2n1 (stereo not drawn)	-1.0	/	47.9*	21.5	-0.7	9.1
CCOC(=O)N1CCN(c2nc(-c3ccc(F)cc3)cs2)CC1	-5.0	0.43	7.0	92.5*	-4.6	6.8
Fc1ccc(COc2ccc(/C=N/n3cnnc3)cc2)cc1	7.0	0.47	34.9*	10.9	10.3	9.3
O=C(CCN1C(=O)C2C3C=CC(C3)C2C1=O)NCCN1CCCc2ccccc21 (stereo not drawn)	-3.0	1.07	38.5*	-2.5	-1.6	/
CCN(Cc1ccccc1)C(c1cc2ccc(C)cc2[nH]c1=O)c1nnnn1CCOC (stereo not drawn)	17.0	1.32	-2.1	/	-5.4	0.9
O=C1CC(SC(=NCc2ccc3c(c2)OCO3)Nc2ccccc2)C(=O)N1c1ccccc1 (stereo not drawn)	-5.0	-0.08	41.2*	/	3.8	-5.2
Cn1cccc1Cc1nnc(SCC(=O)Nc2ccc(F)cc2)n1-c1ccc(F)cc1	-1.0	/	9.6	15.7	-3.3	12.7
CCOc1cc(-c2noc(CCC(=O)Nc3cccnc3)n2)ccc1OC	6.0	-0.16	32.5*	3.6	-1.7	2.8
COc1ccc(C(=O)Nc2n[nH]c(-c3ccncc3)n2)cc1	-3.0	0.65	27.5	/	15.8	/
SMILES	Ecoli WT expand	PTK2B oligo ant	PostGolgi ctrl	Ecoli tolC	PostGolgi yeast	Calb biofilm kill
CC1CCCN(c2nc3c(c(=O)[nH]c(=O)n3C)n2CCCc2ccccc2)C1 (stereo not drawn)	0.0	/	35.3*	32.2	2.9	-0.9
COC(=O)c1ccc(Cl)c(NC(=O)CSc2ncn[nH]2)c1	-8.0	-0.82	30.7*	8.1	-2.6	6.9
CC(=O)N1C=CN(C(C)=O)C(c2cn(C)c3ccccc23)C1c1cn(C)c2ccccc12 (stereo not drawn)	-2.0	-1.89	33.6*	21.0	-4.1	3.1
Cc1cc(C)nc(SCc2nnc(SCC(=O)Nc3nccs3)n2C)n1	/	2.05	/	/	/	2.7
COCCCNC(=O)c1cc2c(=O)n(C)c3ccccc3c2n1C	5.0	/	38.8*	-0.3	21.9	11.2
COc1ccccc1NC(=O)CN1CCN(CC(=O)Nc2ccc(F)cc2)CC1	0.0	-0.19	-4.3	3.4	-3.3	3.6
CCCCCC(/C=N/Nc1ccc(S(=O)(=O)N2CCOCC2)cc1[N+](=O)[O-])=C\c1ccccc1	-17.0	-1.11	3.4	/	-6.1	/
COc1ccc(S(=O)(=O)N2CCOCC2)c(Cl)c1Cl	2.0	-0.38	30.2*	2.8	-1.4	3.9
O=C(NCc1ccc2c(c1)OCO2)c1cccc(S(=O)(=O)N2CCOCC2)c1	1.0	1.13	9.4	-3.8	-6.1	6.2
N#CC(c1nc2ccccc2nc1N1CCCC1)S(=O)(=O)c1ccccc1 (stereo not drawn)	10.0	1.33	31.4*	18.1	-0.6	2.0
Cn1c(N2CCOCC2)nc(-c2ccccc2)c1-c1ccccc1	9.0	-0.29	10.6	30.1	-2.2	/
CCOC(=O)N1CCN(CC(=O)Nc2ccc(Oc3ccccc3)cc2)CC1	2.0	0.02	31.6*	/	4.4	2.4
O=C(CC(c1ccccc1)c1ccccc1)OCn1nnc2ccccc2c1=O	-23.0	0.09	27.0	/	5.1	/
CCOC(=O)C1=C(CSc2nc3ccccc3s2)NC(=O)NC1c1cccc([N+](=O)[O-])c1 (stereo not drawn)	-1.0	-1.38	9.9	/	15.6	/
O=S(=O)(Nc1ccc(S(=O)(=O)N2CCOCC2)cc1)c1ccccc1	3.0	0.19	-0.6	1.4	-0.2	6.7
COc1ccc(OC2C(=O)N(Cc3ccc4c(c3)OCO4)C2c2sccc2C)cc1 (stereo not drawn)	-20.0	-2.06	18.7	/	-1.1	/
CN(C(=O)c1ccc2c(c1)C(=O)N(CCC1=CCCCC1)C2=O)C1CCCCC1	-5.0	/	34.1*	/	-0.7	/
COc1ccc(OCC(=O)Nc2ccc3c(c2)nc(CN2CCCC2)n3C)cc1	7.0	-0.34	3.1	/	-1.4	2.5
O=C(/C=C/c1ccccc1Cl)NC(=S)Nc1ccccc1C(=O)NC1CCCCC1	-1.0	0.42	10.8	/	1.8	/
COc1ccc(/C=C/c2ccncc2)c2ccccc12	8.0	-0.92	43.2*	/	-1.4	-1.4
O=C(O)c1cccc2c1C(=O)N(Cc1ccncc1)C2	1.0	0.17	34.8*	-13.2	-11.7	-3.1
O=C(NCC(=O)N(c1cccnc1)C(C(=O)NCc1ccco1)c1ccccc1)c1ccco1 (stereo not drawn)	5.0	0.28	-0.1	-13.4	39.2*	6.8
O=S(=O)(Nc1ccc(S(=O)(=O)Nc2cccc3ccccc23)cc1)c1ccccc1	6.0	-2.22	-6.7	/	-5.8	2.8
CCc1ccc2nc(SCC(=O)N3CC(=O)Nc4ccccc43)c(C#N)cc2c1	/	-3.37*	/	/	/	/
NC1=NC(=Nc2ccccc2)c2ccccc21	-3.0	-0.08	7.9	-23.9	7.2	8.4
O=C(N/N=C/c1ccc(Sc2nc3ccccc3s2)c([N+](=O)[O-])c1)c1ccccn1	-3.0	0.9	-2.2	/	1.5	/

Screening data as filed in PubChem BioAssay.
